Results from ChEMBL document CHEMBL3861974, “Discovery of a Selective Aurora A Kinase Inhibitor by Virtual Screening” (J Med Chem, 2016).
The source made the active and inactive calls. The calls are words filed in the database; no cut-off is given here.

What was measured:
Aurora kinase A [1] = target: T1, Aurora kinase A (Homo sapiens, UniProt O14965); assay: Inhibition of His-tagged human Aurora A kinase ([…] residues) expressed in Escherichia coli BL21 (DE3) Rosetta cells using biotinylated STK2 substrate incubated for 30 mins by HTRF assay
T1 sequence (O14965 whole entry): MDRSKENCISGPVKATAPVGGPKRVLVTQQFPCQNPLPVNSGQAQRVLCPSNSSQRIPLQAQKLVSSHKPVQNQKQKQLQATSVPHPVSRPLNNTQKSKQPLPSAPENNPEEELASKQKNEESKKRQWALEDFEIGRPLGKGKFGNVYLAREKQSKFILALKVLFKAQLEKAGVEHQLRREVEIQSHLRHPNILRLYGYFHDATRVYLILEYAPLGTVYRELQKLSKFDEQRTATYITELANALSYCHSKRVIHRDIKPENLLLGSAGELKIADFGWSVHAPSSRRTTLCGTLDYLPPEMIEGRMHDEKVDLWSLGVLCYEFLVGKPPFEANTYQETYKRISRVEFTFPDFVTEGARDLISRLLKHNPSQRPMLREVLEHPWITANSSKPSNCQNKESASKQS

[2] = target: Aurora kinase B/Inner centromere protein (Homo sapiens, UniProt Q96GD4); assay: Inhibition of Aurora-B/INCENP (unknown origin) using biotinylated STK2 substrate incubated for 30 mins by HTRF assay; type: protein-complex assay
Outline: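 Biochemical kinase inhibition was read by HTRF with 20 µM ATP. Aurora B was assayed as its complex with the activator INCENP. For Aurora A, IC50 curves were recorded at different TPX2 concentrations.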

Aurora kinase B [3] = target: T2, Aurora kinase B (Homo sapiens, UniProt Q96GD4); assay: Binding affinity to human Aurora B kinase expressed in Escherichia coli BL21 cells incubated for 1 hr by active site directed binding competition assay
Outline: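 Kinome scan of 456 kinases using an active-site-directed binding competition assay, followed by determination of binding affinities (Kd). Aurora B in this scan was free enzyme without INCENP.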

[4] = target: T3, Aurora kinase A (Homo sapiens) (UniProt O14965); assay: Binding affinity to His-tagged human Aurora A kinase ([…] residues) expressed in Escherichia coli BL21 (DE3) Rosetta cells assessed as reduction in Aurora A binding to TPX-labeled human TPX2 N-terminal domain (1 to 43 residues) at 125 uM incubated for 30 mins by microscale thermophoresis method
T3 sequence (whole entry): T1 sequence (O14965 whole entry)

[5] = target: T3, Aurora kinase A (Homo sapiens); assay: Inhibition of Aurora A kinase localization at spindle microtubules in human HeLa Kyoto cells at 10 uM incubated for 20 hrs; type: cell-based
Outline: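 HeLa Kyoto cells were treated overnight, then immunostained for Aurora A and TPX2 with DNA counterstain. Aurora A at spindle microtubules versus centrosomes was assessed by fluorescence imaging.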

Aurora kinase A [6] = target: T1, Aurora kinase A; assay: Inhibition of Aurora A kinase autophosphorylation at Thr288 in human HeLa Kyoto cells incubated for 20 hrs; type: cell-based
Aurora kinase B [7] = target: T2, Aurora kinase B; assay: Inhibition of Aurora B kinase in human HeLa Kyoto cells assessed as effect on distribution of phspho-histone H3 ser10 level incubated for 20 hrs
[8] = target: T3, Aurora kinase A (Homo sapiens); assay: Inhibition of Aurora A kinase in human HeLa Kyoto cells assessed as induction of defective chromosome alignment during metaphase at 10 uM incubated for 20 hrs; type: cell-based
Outline: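 HeLa Kyoto cells were treated overnight and stained for pThr288 Aurora A, α-tubulin and DNA. Cells with chromosomes not aligned on the metaphase plate were scored. Experiment repeated twice, SD. Rescue variant: cells transfected with GFP-Aurora A wild-type, Arg137Ala or Trp277Ala before treatment; only highest expressers analysed, ≥100 cells per condition.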

T2 sequence (Q96GD4 whole entry): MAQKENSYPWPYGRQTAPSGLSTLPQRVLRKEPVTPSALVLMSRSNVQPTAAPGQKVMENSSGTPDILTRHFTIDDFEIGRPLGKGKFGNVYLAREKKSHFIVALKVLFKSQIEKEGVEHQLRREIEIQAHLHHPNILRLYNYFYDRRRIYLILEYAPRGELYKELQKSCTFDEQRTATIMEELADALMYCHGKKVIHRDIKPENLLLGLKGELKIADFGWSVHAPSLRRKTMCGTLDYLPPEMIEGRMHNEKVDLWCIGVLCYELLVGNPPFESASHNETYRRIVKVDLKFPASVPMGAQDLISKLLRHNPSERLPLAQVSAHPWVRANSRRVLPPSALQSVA
Chain of Aurora kinase B/Inner centromere protein (Q96GD4 whole entry): as above
Chain of Aurora kinase B/Inner centromere protein (Q9NQS7 whole entry, further chain): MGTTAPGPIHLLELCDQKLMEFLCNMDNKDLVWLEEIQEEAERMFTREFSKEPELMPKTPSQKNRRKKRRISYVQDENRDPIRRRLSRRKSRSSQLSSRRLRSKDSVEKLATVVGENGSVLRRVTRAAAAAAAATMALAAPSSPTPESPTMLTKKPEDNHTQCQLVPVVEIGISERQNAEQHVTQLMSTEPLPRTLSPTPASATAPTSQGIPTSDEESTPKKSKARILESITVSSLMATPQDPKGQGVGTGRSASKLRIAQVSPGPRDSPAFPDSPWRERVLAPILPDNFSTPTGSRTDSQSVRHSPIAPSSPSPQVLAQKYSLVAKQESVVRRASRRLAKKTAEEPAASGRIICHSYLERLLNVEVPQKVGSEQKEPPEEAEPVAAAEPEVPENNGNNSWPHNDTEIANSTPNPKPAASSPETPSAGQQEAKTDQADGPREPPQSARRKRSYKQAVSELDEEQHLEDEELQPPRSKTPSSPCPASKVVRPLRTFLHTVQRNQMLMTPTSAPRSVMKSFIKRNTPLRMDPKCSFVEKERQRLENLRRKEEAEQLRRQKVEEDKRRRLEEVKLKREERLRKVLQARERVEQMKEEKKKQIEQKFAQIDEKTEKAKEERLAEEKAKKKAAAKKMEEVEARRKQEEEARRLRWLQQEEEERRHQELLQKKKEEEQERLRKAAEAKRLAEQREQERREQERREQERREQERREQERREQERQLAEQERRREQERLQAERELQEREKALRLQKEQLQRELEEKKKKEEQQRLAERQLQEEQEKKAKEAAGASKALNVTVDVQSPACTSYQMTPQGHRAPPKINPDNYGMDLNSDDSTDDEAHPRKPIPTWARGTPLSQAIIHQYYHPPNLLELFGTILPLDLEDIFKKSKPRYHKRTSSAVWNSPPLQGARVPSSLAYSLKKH

- IC50 (Aurora kinase A [1]): 2 nM
- IC50 [2]: 150 nM
- Kd (Aurora kinase B [3]): 10.1 nM
- Activity [4]: Active
- inhibition [5]: Active
- IC50 (Aurora kinase A [6]): 760 nM
- IC50 (Aurora kinase B [7]): > 25000 nM
- inhibition [8]: Active
SMILES: CCc1ccc(/N=C2\S/C(=C\c3ccnc(Nc4ccc(C(=O)O)cn4)c3)C(=O)N2C)cc1
